Wee1 degr inh – blocks degradation of human Wee1 kinase; P30291; HeLa Luc-Wee1K328M stability, luciferase luminescence; 100% = proteasome inhibitor MG132 effect; reporter increase, % at 5 µM; 1.2% of 220,000 active; AID 1321;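 active = activation above the mean of all tested compounds plus 3 SD, set per screening run, cut at about 8.8% in these data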;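 note: cells exposed to compound for 20 h before luminescence read; 0% = DMSO alone and 100% = MG132 at 30 µM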
Target sequence (P30291 whole entry K328M): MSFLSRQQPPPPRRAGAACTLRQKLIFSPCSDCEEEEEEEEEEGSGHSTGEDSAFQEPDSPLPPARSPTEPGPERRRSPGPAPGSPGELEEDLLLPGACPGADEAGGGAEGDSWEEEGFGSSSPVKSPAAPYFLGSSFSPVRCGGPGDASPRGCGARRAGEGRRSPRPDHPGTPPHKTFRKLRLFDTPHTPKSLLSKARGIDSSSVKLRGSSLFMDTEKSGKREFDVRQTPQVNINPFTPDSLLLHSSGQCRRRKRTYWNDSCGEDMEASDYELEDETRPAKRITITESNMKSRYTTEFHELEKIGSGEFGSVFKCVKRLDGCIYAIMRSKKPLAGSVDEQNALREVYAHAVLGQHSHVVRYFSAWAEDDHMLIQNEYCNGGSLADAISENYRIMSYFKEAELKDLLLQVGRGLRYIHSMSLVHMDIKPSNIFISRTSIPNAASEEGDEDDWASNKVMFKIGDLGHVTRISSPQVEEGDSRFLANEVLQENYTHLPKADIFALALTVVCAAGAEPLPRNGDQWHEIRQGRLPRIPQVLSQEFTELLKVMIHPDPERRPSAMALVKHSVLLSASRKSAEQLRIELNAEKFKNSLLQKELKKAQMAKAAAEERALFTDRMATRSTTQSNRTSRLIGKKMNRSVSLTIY
MDM2 E3 inh – inhibitors of human Mdm2 E3 ubiquitin ligase | Q00987 | cell-based MDM2 ubiquitination luciferase reporter, 2 h; 0 = plate control, 100 = twice control, blank-subtracted | signal enhancement, % at 5 µM | 0.11% of 210,000 active | AID 1230;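 active = signal enhancement of 30% or more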;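 note: luminescence tracks abundance of the self-degrading MDM2-luciferase fusion protein; higher signal means inhibition of MDM2 E3 ligase activity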
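Test system: stable mammalian line carrying autodegrading MDM2–luciferase fusion reporter; quantity: 2000 cells in each well; times: 4 h cell settling then 2 h compound exposure, 37 °C; detection: luminescence with SteadyLite reagent, 15 min at room temperature; evaluation: percent signal gain over controls, blank-subtracted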
Tb hexokinase – T. brucei hexokinase 1 inhibition; 0.11% of 220,000 active; recombinant TbHK1, G6PDH-coupled NADH A340; inhibition, % at 10 µM; AID 1430;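 active = inhibition of 50% or more in the single-dose primary screen; inactive = inhibition below 50%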
Hck-Nef inh – human Hck-Nef kinase inhibition. inhibition, % at 20 µM. 0.68% of 220,000 active. P08631. Recombinant Hck-YEEI plus Nef, Z-Lyte FRET kinase assay;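 active = Hck-Nef kinase inhibition above about 50%, limit read from the data; inactive = inhibition below that limit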;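 note: 0% = DMSO with Hck plus Nef and 100% = Hck alone without Nef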
14-3-3 Bad inh – disrupts binding of bovine 14-3-3 zeta to phospho-Bad peptide; P63103; TR-FRET 14-3-3zeta/Dy647-pBad peptide displacement, 1 h; inhibition, % at 21.7 µM; 0.71% of 220,000 active; AID 781;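 active = inhibition above about 70%, limit read from the data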;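 note: 0% = full 14-3-3 plus peptide FRET controls and 100% = background without 14-3-3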
Hck Nef conf – confirmation of Hck-Nef kinase inhibitors | 28% of 1,300 active | shares compounds with Hck-Nef inh | AID 463188 | Recombinant Hck-YEEI:Nef, Z-Lyte FRET kinase assay | calls only at 10 µM;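 active = average inhibition of at least 50%, with Z-scores no higher than 3 in both the phospho-tyrosine peptide and fluorescence counterscreens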
Numbers without * were called inactive; i = inactive; . = no result shown; + = active, no number; [ ] = dose if it differs, or a comment. This is a sample that favours compounds with a hit; in the whole collection about 2.7% have one here.

SMILES	Wee1 degr inh	MDM2 E3 inh	Tb hexokinase	Hck-Nef inh	14-3-3 Bad inh	Hck Nef conf
Cc1cccc(N(Cc2cc3ccccc3[nH]c2=O)C(=O)c2cccs2)c1	1.0	-10.0	-3.9	6.4	-0.1	.
O=C(COC(=O)c1cc(=O)[nH]c(=O)[nH]1)NCc1ccccc1	3.7	-7.7	2.2	-0.8	-10.2	.
Cc1ccc(NC(=O)c2cc(-c3ccco3)nc3ccccc23)cc1S(=O)(=O)N1CCOCC1	-0.6	0.5	4.1	69.3*	-11.1	+
O=C(Cn1nc(-c2ccc3c(c2)OCCO3)ccc1=O)Nc1ccc(-n2cnnn2)cc1	2.3	2.8	0.2	52.3*	6.0	i
O=C(Cn1c2ccc(F)cc2c2nc3n(c(=O)c21)CCS3)Nc1ccccc1C(F)(F)F	-2.3	-0.3	-4.4	89.2*	81.1*	i
COC(=O)[C@@]1(Cc2ccc(F)cc2)[C@H]2c3cc(C(=O)N4CCCC4)n(CCc4ccccn4)c3C[C@H]2CN1C(=O)c1ccccc1	2.5	.	-4.6	-4.4	0.0	.
COc1ccccc1CN(Cc1nc2ccccc2c(=O)[nH]1)S(=O)(=O)c1ccc2ccccc2c1	0.1	4.2	1.5	109.6*	1.9	i
CC1(c2ccccc2)CC(C)(C)N2C(=O)/C(=C3\SC(=S)NC3=O)c3cccc1c32 (stereo not given)	-2.5	-10.3	34.6	93.8*	18.3	+
CCOC(=O)c1cc2c(=O)n3ccccc3nc2n(CC2CCCO2)c1=NC(=O)/C=C/c1ccccc1 (stereo not given)	5.0	-5.8	-20.8	17.5	-4.1	.
Cc1ccccc1-c1nc(SCc2ccccn2)c2c(=O)n(C)c(=O)n(C)c2n1	0.6	-22.6	-8.7	-3.3	32.8	.
COc1cc2cccc(OC)c(=O)c2c(O)c1OC	-1.5	10.6	-4.5	6.4	-14.4	.
Cc1ccc(S(=O)(=O)N2CCC(C(=O)NCCc3ccc(S(N)(=O)=O)cc3)CC2)cc1	5.2	2.0	-2.4	3.2	-4.6	.
Cc1ccc(C(=O)CNc2cccc([N+](=O)[O-])c2)cc1	4.1	-6.6	-5.3	25.7	-4.0	.
CCOC(=O)c1c(C)[nH]c(C(=O)OCC(=O)N2CCc3ccccc32)c1C	2.2	-1.3	-5.7	92.5*	43.8	i
CNS(=O)(=O)c1ccc(C(C)(C)C)cc1	1.4	3.1	-1.7	17.2	-2.5	.
CCCn1c(=N)c(C#N)cc2c(=O)n3cccc(C)c3nc21	-1.0	-15.2	-4.0	31.8	-3.0	.
COc1cc(OC)c(/C=N/NC(=O)c2ccc(NC(C)=O)cc2)cc1Br	4.6	9.9	-31.6	55.2*	76.1*	i
Cc1cccc2c(SCC(=O)NCC3CCCO3)nc(-c3ccc(F)cc3)nc12 (stereo not given)	0.3	5.9	-7.5	87.9*	1.7	i
NS(=O)(=O)c1ccc(CNS(=O)(=O)c2cc(C(=O)O)ccc2Cl)cc1	-2.8	-14.0	3.7	63.2*	2.4	i
CCN1CCN(Cc2ccc(NC(=O)c3ccc(C)c(NC(=O)c4nccnc4N)c3)cc2C(F)(F)F)CC1	.	-4.0	-9.1	55.6*	-3.6	i
O=C(Cc1ccccc1)NNc1c2ccccc2nc2ccccc12	-2.0	-12.4	4.4	5.2	-4.0	.
CC(/C=C/c1ccccc1)=N\NC(=O)CCc1ccccc1	-1.1	-5.4	-3.0	17.0	-8.8	.
O=C(Nc1c2ccccc2nc2ccccc12)C(Cl)(Cl)Cl	2.8	-10.6	2.4	71.0*	79.5*[fluorescence artefact?]	i
CC(C)CN(C(=O)COC(=O)c1c(Cl)ccc(Cl)c1Cl)C1CCS(=O)(=O)C1 (stereo not given)	8.8*	-31.7	-2.8	0.6	-6.9	.
COc1ccc(CCNc2ccncn2)cc1OC	0.7	-6.8	3.2	-20.7	57.6	.
SMILES	Wee1 degr inh	MDM2 E3 inh	Tb hexokinase	Hck-Nef inh	14-3-3 Bad inh	Hck Nef conf
CCCC1(C(=O)OCC)NC(c2ccc(OC)cc2OC)C2C(=O)N(c3ccc4c(c3)OCCO4)C(=O)C21 (stereo not given)	3.7	3.0	-1.4	11.3	-9.3	.
C/C(=N\NC(=O)c1cccc(N/N=C(\C)c2cc(O)ccc2O)c1)c1cc(O)ccc1O	1.9	-23.1	-15.4	57.4*	-8.2	i
COc1cc(C(=O)NCc2nnc(SCC(=O)N3CCc4ccccc43)o2)cc(OC)c1OC	-1.6	-11.4	0.4	0.6	-7.8	.
O=C(NN1C(=O)/C(=C/C=C/c2ccco2)SC1=S)c1ccncc1	0.0	3.4	4.4	90.4*	70.8*	i
O=C1CN(C(=O)COc2ccccc2)CCN1	-0.1	-14.4	-0.3	4.9	1.1	.
O=c1cc(CN2CCOCC2)c2c(ccc3ccccc32)o1	-1.2	7.4	1.1	2.3	-11.4	.
CCOC(=O)C1=NN(C(=O)Cc2ccccc2)C(O)(C(C)(C)C)C1 (stereo not given)	-2.3	5.0	-3.2	17.4	-10.8	.
O=C(c1cc(COc2ccc(F)cc2F)on1)N1CCSCC1	3.5	-1.3	0.8	22.0	-11.1	.
CC(C)C1Cc2[nH]c(=O)c(C(=O)O)cc2CO1 (stereo not given)	-2.6	-0.5	-7.6	74.8*	4.1	i
O=C(Nc1cccc(-c2nc3cccnc3s2)c1)c1ccc(Cl)nc1	0.0	-13.6	-2.0	87.4*	49.9	i
CCN1CCN(c2nc(N(C)c3ccccc3)nc(N)c2[N+](=O)[O-])CC1	-1.7	-3.6	-23.8	5.1	-19.3	.
CC(C)C(C(=O)O)N1C(=O)/C(=C/C=C/c2ccco2)SC1=S (stereo not given)	-1.6	-9.8	38.3	83.1*	70.9*[fluorescence artefact?]	i
Cc1ccc(C2CC(=O)NC(SCC(=O)Nc3nccs3)=C2C#N)cc1 (stereo not given)	4.2	-14.8	-10.3	5.1	16.4	.
N/C(=N\OC(=O)c1ccc(Cl)cc1)c1[nH]ncc1Br	-0.4	-51.9	-2.5	13.2	-1.9	.
O=C(CSc1nnc(CCCOc2ccc(Cl)cc2Cl)o1)Nc1ccc(C(=O)O)cc1	5.0	1.1	6.1	4.4	-11.1	.
C(=N\Nc1ncnc2sc3c(c12)CCC3)/c1ccncc1	2.4	-15.8	-31.1	50.6*	-6.7	i
O=C(Nc1ccc(-c2nc3ccccc3[nH]2)cc1)c1c(F)c(F)c(F)c(F)c1F	-1.3	-14.3	1.6	112.0*	-3.6	i
COc1cc(NC(=O)CSc2cc(C)c3cc(C)cc(C)c3n2)c(C(=O)O)cc1OC	-0.5	.	-7.1	27.0	1.3	.
Nc1nc(Nc2ccccc2)nc(N2CCOCC2)c1[N+](=O)[O-]	-1.9	-11.3	-16.7	1.3	6.9	.
FC(F)(F)c1cccc(NC(=S)Nc2cccc(NC(=S)Nc3cccc(C(F)(F)F)c3)n2)c1	-2.9	-4.6	-19.8	0.6	-3.4	.
COc1cc2[nH]c(=O)n(CCC(=O)N3CCN(c4cccc(C)c4C)CC3)c(=O)c2cc1OC	-1.5	-33.7	-25.1	74.1*	18.9	i
Nc1cc(C(=O)O)c(N)c2c1C(=O)c1ccccc1C2=O	-1.4	.	-0.1	62.0*	5.9	i
O=c1[nH]c2ccc(N=Cc3c(O)ccc4cc(Br)ccc34)cc2[nH]1	2.7	-3.9	-2.6	62.7*	64.2	+
C/C(NCc1ccccc1)=C(\C#N)C(=O)NCc1ccccc1	-0.4	-9.4	1.2	0.8	9.7	.
COc1cccc(N=C2SC(C(=O)Nc3ccc(F)cc3)CC(=O)N2C)c1 (stereo not given)	-1.0	1.8	-5.8	-1.1	5.3	.
COc1nc(Nc2nc3ccccc3c(=O)[nH]2)nc2ccc(C)cc12	2.9	.	-26.7	74.8*	48.1	i
CC(c1cccs1)N(C)Cc1nc(CCc2ccccc2)no1 (stereo not given)	-2.6	-10.8	2.1	3.7	-11.3	.
CNc1nc(Oc2ccc(=O)n(C)n2)nc(N2CCOCC2)n1	-1.1	-15.4	5.0	3.3	11.5	.

High-throughput results deposited in PubChem by several laboratories.
